Only some compounds are listed: those with a hit (about 2.8% of all), similar ones and a draw of the others.
SR-BI DiI-HDL act – activators of SR-BI mediated HDL lipid uptake. CHO ldlA[mSR-BI] cells, DiI-HDL uptake fluorescence, 3 h; 100 = double the neutral-control signal. activation, % at 12.5 µM. actives 0.096% (n = 320,000);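 active means mean replicate activation of at least 60% and every replicate at or above 60%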;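 further: 0% = median plate neutral-control signal and 100% = twice that signal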
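System: CHO ldlA[mSR-BI] cells / Medium: HEPES-buffered (25 mM, pH 7.4) F12 plus 0.5% BSA / Probe or stimulus: labelled HDL, 10 µg/mL / Doses: single compound concentration, delivered by pin transfer / Schedule: 3 h, 37 °C / Measured by: DiI fluorescence, bottom read / Measure: cell-associated DiI fluorescence as measure of HDL uptake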
CAL PDZ FP-1 – blocks peptide binding to human CAL PDZ domain | Q9HD26 | purified CAL PDZ, TMR-peptide fluorescence polarization, 1 h | inhibition, % at 20 µM | actives 0.02% (n = 330,000) | AID 504414;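 active means highest replicate inhibition of at least 40%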;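 further: plate controls were DMSO neutral control wells for no effect and unlabeled competitor peptide control wells for full effect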
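System: tagged CAL PDZ domain. Schedule: 1 h room-temperature incubation prior to read. Signal: fluorescence polarization (mP). Measure: percent inhibition from loss of millipolarization.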
dFosB activator – activators of mouse delta FosB homodimer; P13346; purified delta FosB, TAMRA-CDK5 oligo fluorescence polarization; percent of positive-control signal above neutral wells; activation, % at 25 µM; actives 0.99% (n = 340,000);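 active means mean activation above about 17%, with every replicate also reaching it, limit read from the data, passing the limit was not always enough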
Target sequence (P13346 whole entry, looked up): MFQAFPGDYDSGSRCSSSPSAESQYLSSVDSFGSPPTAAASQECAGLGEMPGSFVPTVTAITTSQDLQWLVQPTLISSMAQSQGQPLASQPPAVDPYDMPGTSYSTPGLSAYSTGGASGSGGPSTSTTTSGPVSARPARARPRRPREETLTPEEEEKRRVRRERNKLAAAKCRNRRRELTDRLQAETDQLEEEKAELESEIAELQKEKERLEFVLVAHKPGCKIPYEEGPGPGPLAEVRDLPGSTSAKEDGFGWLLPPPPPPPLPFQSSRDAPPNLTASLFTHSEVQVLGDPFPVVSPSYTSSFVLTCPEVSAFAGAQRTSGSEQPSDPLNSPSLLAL
CAL PDZ FP-2 – blocks peptide binding to the human CAL PDZ domain | Q9HD26 | purified CAL PDZ, TMR-peptide fluorescence polarization, 1 h | inhibition, % at 24.9 µM | actives 0.92% (n = 300,000);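 active means mean inhibition of at least 30% with at least half of replicates also reaching 30%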;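 further: 0% = DMSO neutral control and 100% = excess unlabeled competitor peptide PRC23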
SR-BI HDL uptake – blocks mouse SR-BI lipid uptake from DiI-HDL | Q61009 | ldlA[mSR-BI] CHO cells, DiI-HDL uptake fluorescence, 3 h | inhibition, % at 12.5 µM | actives 0.96% (n = 320,000);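 active means mean replicate inhibition of at least 70% and a set share of replicates each scoring 70 or more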;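 further: 0% = median of neutral control wells and 100% = median of positive control wells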
The depositor's hits bear a star; ? = inconclusive; . = no result given.

SMILES | SR-BI DiI-HDL act | CAL PDZ FP-1 | dFosB activator | CAL PDZ FP-2 | SR-BI HDL uptake
CC(C)(CN1CCCC1)NC(=O)C1CCC(=O)N(CCCN2CCOCC2)C1 (centres undefined) | 1 | 0 | -6 | 92* | -1
CC(=O)Nc1ccc(NC(=O)c2ccco2)cc1 | 2 | -1 | -7 | -5 | -2
CCOc1cc(N2CCOCC2)c(OCC)cc1NC(=O)COC(=O)c1ccc(Cl)nc1 | 1 | -2 | -1 | . | -1
COc1ccccc1/C=N/n1cnnc1 | -5 | -3 | -5 | -2 | 5
Fc1ccc(NC(=S)Nc2ccc(F)c(Cl)c2)cc1Cl | -25 | -2 | -3 | -6 | 25
CC(=O)Oc1ccccc1-c1nc(/C=C/c2ccccc2)no1 | 5 | 0 | -5 | 0 | -5
COc1ccccc1NC(=O)c1cccc(N2C(=O)C3C4C=CC(C4)C3C2=O)c1 (centres undefined) | -22 | -1 | -4 | 50* | 22
C=CCn1c(SC(C)C(=O)c2c(N)n(C)c(=O)n(C)c2=O)nnc1-c1ccoc1C (centres undefined) | 14 | 0 | 0 | -2 | -14
COc1ccc(N2CC(C(=O)NCCc3ccc(OC)c(OC)c3)CC2=O)cc1 (centres undefined) | 0 | -1 | -11 | 0 | 0
CCOc1ccc(NC(=O)CN(C)C(=O)c2ccccc2OCc2cccc(C)c2)cc1OCC | -86 | 0 | -16 | -2 | 86*
O=Cc1c(Sc2ccccn2)nc2ccccn2c1=O | -77 | -5 | -3 | -5 | 77*
Cc1ccccc1N(C)S(=O)(=O)c1nnc(NC(=O)c2ccco2)s1 | 10 | -2 | 2 | -5 | -10
COc1cccc(C(=O)N2N=C(c3ccccn3)CC2(O)C(F)(F)F)c1 (centres undefined) | 241* | 1 | 1 | -8 | -240
CC1CC(=O)c2c(cc3c(-c4c(O)cc(O)c5c(O)c6c(cc45)OC(C)CC6=O)c(O)cc(O)c3c2O)O1 (centres undefined) | -117 | 0 | -46 | 0 | 117*
O=C(COC(=O)c1ccccc1)Nc1cccc(S(=O)(=O)NC2=NCCCCC2)c1 | 3 | -2 | -6 | -2 | -3
O=C(Nc1ccc(Cl)cc1Cl)NC1CCCC1 | -4 | -2 | -3 | -3 | 4
Cc1cc2oc(=O)cc(-c3ccccc3)c2c(C)c1-c1ccc(N(C)C)cc1 | -78 | 0 | -10 | -2 | 78*
COc1cccc(-c2cc(C(F)(F)F)n3nc(C(=O)N4CCCCC4c4cccnc4)cc3n2)c1 (centres undefined) | -77 | -2 | -31 | -7 | 77*
c1ccc2c(c1)SCc1nnc(-c3ccncc3)n1-2 | -8 | -1 | 3 | 96* | 8
COc1ccc(/C=C/C(=O)OCC(=O)N2CCCCCC2)cc1OC | -12 | 0 | -8 | -8 | 12
CC(C)c1nc2cc(C(=O)N3CCNC(=O)C3c3ccc(F)cc3)ccc2o1 (centres undefined) | 8 | -1 | -9 | . | -8
CC(C)Cc1nc2oc3c(NCC(C)O)ncnc3c2c2c1CCCC2 (centres undefined) | -64 | -2 | -40 | 43* | 64
CC(C)n1c(O)c(N=NC(=O)c2ccccc2NS(=O)(=O)c2cccs2)c2ccccc21 | -14 | 0 | 30* | 3 | 14
CN1C(=O)/C(=C/c2ccccc2OCc2cccc(F)c2)N(C)C1=S | -50 | -2 | -8 | -2 | 50
CCC(=O)c1ccc(OCC(=O)OCC(=O)c2cc(C)n(CC3CCCO3)c2C)cc1 (centres undefined) | 5 | 1 | -2 | -2 | -5
SMILES | SR-BI DiI-HDL act | CAL PDZ FP-1 | dFosB activator | CAL PDZ FP-2 | SR-BI HDL uptake
O=C(Nc1cccc(Br)c1)c1ccc2c(c1)SC1=NS(=O)(=O)CCN12 | -72 | -1 | 0 | 5 | ?
CCOC(=O)c1sc(NC(=O)CSc2nc(C)cc(C)c2C#N)c(C#N)c1C | -19 | -4 | -8 | -1 | 19
CC1(C)OC(c2ccccc2)=C/C(=C/C=N/NC(=O)c2ccncc2)O1 | -90 | 1 | -4 | 3 | 90*
Cc1ccc(NC(=O)c2cc(NC(=O)c3ccco3)ccc2N2CCOCC2)cc1 | -38 | -1 | 4 | 3 | 38
CCCCn1c(N)c(N(CCOC)C(=O)COC(=O)COc2c(C)cc(C)cc2C)c(=O)[nH]c1=O | 9 | -2 | -11 | -3 | -9
COc1ccc(/C=N/NC(=O)Cc2csc(Nc3cccc(C(F)(F)F)c3)n2)c(OC)c1 | -71 | 0 | -17 | -1 | ?
Cc1cc(C)c(S(=O)(=O)NCC23C=CC(O2)C2C(=O)N(c4ccccc4)C(=O)C23)c(C)c1 (centres undefined) | -5 | 0 | 0 | 43* | 5
O=C(NCc1ccccc1)N1CCN(c2ccccc2)CC1 | -11 | 0 | -3 | -8 | 11
CCN(C(=O)c1ccc(NC(=O)c2ccco2)cc1)c1ccccc1 | -2 | -1 | -4 | 57* | 2
Cc1ccc(Cn2cc(/C=N/NC(=O)Cc3nnc(NC(=O)c4ccc(C)cc4)s3)c3ccccc32)cc1 | -78 | 1 | ? | . | 78*
COc1cc(-c2cc(C(=O)Nc3ccncc3)c3ccccc3n2)cc(OC)c1OC | -71 | -4 | ? | -8 | ?
CCOC(=O)Cn1c2ccccc2c2nc3ccccc3nc21 | -53 | 0 | -11 | 42* | 53
Cc1cccc(NC(=O)C2CCCN(C(=O)Nc3ccc(F)cc3)C2)c1 (centres undefined) | -56 | -1 | -5 | 44* | 56
Cc1c(C(=O)Oc2cccc3cccnc23)oc2ccccc12 | -13 | 0 | -8 | 39* | 13
O=[N+]([O-])c1cccc(S(=O)(=O)Nc2nc3ccccc3nc2Nc2cccc(S(=O)(=O)N3CCCCC3)c2)c1 | -76 | 0 | -21 | 3 | 76*
CCN1C(=O)/C(=C2/C(=O)N3c4c(cc(OC(C)=O)cc42)C(C)=CC3(C)C)SC1=S | -86 | 0 | 6 | 3 | 86*
CC(=O)Nc1ccc(C(=O)NNC(=O)c2cccc(C)c2)cc1 | 15 | -1 | -5 | 41* | -15
CC(C)CNC(=O)c1cccc(NC(=O)c2ccccc2-c2ccccc2C(=O)O)c1 | 4 | . | 10 | 89* | -4
O=C(CCC(=O)Nc1ccccc1)NNC(=O)c1ccccc1Cl | 0 | 0 | 3 | . | 0
CCOc1ccc(-c2cc(C(=O)N/N=C/c3cccnc3)c3ccccc3n2)cc1 | -54 | -4 | -13 | -4 | 54
COc1ccc(NC(=O)CSc2nnc(NC(=O)c3ccco3)s2)cc1OC | 11 | 0 | 0 | -4 | -11
CCc1ccc(CNC(=O)c2ccc(NC(=O)C3=CSCCO3)cc2)cc1 | -7 | 0 | 23* | 6 | 7
COc1ccc(N2CCN(C(=O)CN(c3cccc(OC)c3)S(=O)(=O)c3ccccc3)CC2)cc1 | -14 | 0 | -4 | -2 | 14
O=C(Nc1ccc2c(c1)OCO2)C1CC(c2cccc(Br)c2)=NO1 (centres undefined) | -7 | . | -11 | 42* | 7
CCC(CC)C(=O)Nc1nnc(S(=O)(=O)N2CCCC2)s1 | -6 | -1 | -2 | . | 6

From PubChem BioAssay
